According to ChEMBL document CHEMBL3779876, “Synthesis and biological evaluation of novel 2,3-dihydrochromeno[3,4-d]imidazol-4(1H)-one derivatives as potent anticancer cell proliferation and migration agents” (Eur J Med Chem, 2016):

Key:
[1] = Growth inhibition of human U87MG cells assessed as cell viability after 72 hrs by MTT assay; format: functional, cell-based, U-87MG ATCC; conditions: U-87 MG
Procedure, shortened: (§1)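 Cells were grown in DMEM or RPMI with 10% FBS and 1% penicillin/streptomycin at 37 °C, 5% CO2. They were seeded at 2000–3000 cells, rested 24 h, then exposed to a range of concentrations for 72 h. MTT (5 mg/mL stock) was added for 2–4 h at 37 °C and formazan dissolved in DMSO. A570 was read and IC50 calculated; triplicate wells, three separate experiments.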

[2] = Growth inhibition of human PC3 cells assessed as cell viability after 72 hrs by MTT assay; format: functional, cell-based; conditions: PC-3, 72 h; procedure, shortened: as §1
[3] = Growth inhibition of human HCT116 cells assessed as cell viability after 72 hrs by MTT assay; format: functional, cell-based; conditions: HCT-116, 72 h; procedure, shortened: as §1

Row | SMILES | IC50 [1] [µM] | IC50 [2] [µM] | IC50 [3] [µM]
1 | N#CCc1ccc(-n2c(=O)[nH]c3c(=O)oc4ccc(-c5cccnc5)cc4c32)cc1 | > 40 | > 40 | 29.4
2 | Cc1ccccc1-c1ccc2oc(=O)c3[nH]c(=O)n(-c4ccc(CC#N)cc4)c3c2c1 | > 40 | > 40 | > 40
3 | COc1ccc(-n2c(=O)[nH]c3c(=O)oc4ccc(-c5cccnc5)cc4c32)cc1 | > 40 | > 40 | > 40
4 | N#CCc1ccc(-n2c(=O)[nH]c3c(=O)oc4ccc(-c5ccncc5)cc4c32)cc1 | 36.4 | 37.1 | 37.2
5 | Cc1ccccc1-n1c(=O)[nH]c2c(=O)oc3ccc(-c4ccncc4)cc3c21 | > 40 | > 40 | > 40
6 | N#CCc1ccc(-n2c(=O)[nH]c3c(=O)oc4ccc(-c5ccccc5)cc4c32)cc1 | 31.4 | 35.3 | > 40
7 | CC(C)(C#N)c1ccc(-n2c(=O)[nH]c3c(=O)oc4ccc(-c5cccnc5)cc4c32)cc1 | 25.6 | 38.2 | –
8 | O=c1oc2ccc(-c3cnc4ccccc4c3)cc2c2c1[nH]c(=O)n2-c1ccccc1 | 35.6 | 34 | 31.5
9 | O=c1oc2ccc(-c3cccc(NS(=O)(=O)c4ccc(F)cc4)c3)cc2c2c1[nH]c(=O)n2-c1ccccc1 | > 40 | > 40 | > 40
10 | O=c1oc2ccc(-c3cccnc3)cc2c2c1[nH]c(=O)n2-c1ccccc1 | > 40 | > 40 | –
11 | O=c1oc2ccc(-c3ccncc3)cc2c2c1[nH]c(=O)n2-c1ccccc1 | 38.7 | – | –
12 | CS(=O)(=O)c1ccc(-c2ccc3oc(=O)c4[nH]c(=O)n(-c5ccc(CC#N)cc5)c4c3c2)cc1 | 39.7 | 29.6 | –
13 | Cc1ccccc1-c1ccc2oc(=O)c3[nH]c(=O)n(-c4ccccc4)c3c2c1 | > 40 | – | –
14 | Cc1ccccc1-n1c(=O)[nH]c2c(=O)oc3ccc(-c4cnc5ccccc5c4)cc3c21 | > 40 | > 40 | > 40
